Bioassay records (PubChem)
Avidin fluor = avidin bead compound fluorescence profile; Avidin beads, compound fluorescence 488/530 nm, flow cytometry; stronger effect = higher value; fluorescence (KMESF) at 10 µM; 220,000 tested, 0.38% active; AID 1775; in the data active = fluorescence above about 47
GSH fluor = GSH bead compound fluorescence profile | GSH beads flow cytometry, compound fluorescence 488/530 nm; stronger effect = higher value | fluorescence (KMESF) at 10 µM | 190,000 tested, 0.25% active; in the data active = fluorescence above about 89;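 note: glutathione beads carrying GST-tagged Bcl family fusion proteins plus one bare bead set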
Pemphigus Ab inh = inhibitors of pemphigus antibody binding to human desmoglein-3 | P32926 | DSG3-coupled beads, scFv-anti-DSG3-GFP binding, flow cytometry; stronger effect = lower value | binding (percent of control), % at 10 µM | 310,000 tested, 0.48% active;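 active = binding more than 3 SD below its plate's average and above zero; inconclusive = below that plate limit but binding exactly zero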;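 note: hits lower antibody fragment binding to DSG3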
Target sequence (P32926 whole entry, looked up, the tested form may be a part): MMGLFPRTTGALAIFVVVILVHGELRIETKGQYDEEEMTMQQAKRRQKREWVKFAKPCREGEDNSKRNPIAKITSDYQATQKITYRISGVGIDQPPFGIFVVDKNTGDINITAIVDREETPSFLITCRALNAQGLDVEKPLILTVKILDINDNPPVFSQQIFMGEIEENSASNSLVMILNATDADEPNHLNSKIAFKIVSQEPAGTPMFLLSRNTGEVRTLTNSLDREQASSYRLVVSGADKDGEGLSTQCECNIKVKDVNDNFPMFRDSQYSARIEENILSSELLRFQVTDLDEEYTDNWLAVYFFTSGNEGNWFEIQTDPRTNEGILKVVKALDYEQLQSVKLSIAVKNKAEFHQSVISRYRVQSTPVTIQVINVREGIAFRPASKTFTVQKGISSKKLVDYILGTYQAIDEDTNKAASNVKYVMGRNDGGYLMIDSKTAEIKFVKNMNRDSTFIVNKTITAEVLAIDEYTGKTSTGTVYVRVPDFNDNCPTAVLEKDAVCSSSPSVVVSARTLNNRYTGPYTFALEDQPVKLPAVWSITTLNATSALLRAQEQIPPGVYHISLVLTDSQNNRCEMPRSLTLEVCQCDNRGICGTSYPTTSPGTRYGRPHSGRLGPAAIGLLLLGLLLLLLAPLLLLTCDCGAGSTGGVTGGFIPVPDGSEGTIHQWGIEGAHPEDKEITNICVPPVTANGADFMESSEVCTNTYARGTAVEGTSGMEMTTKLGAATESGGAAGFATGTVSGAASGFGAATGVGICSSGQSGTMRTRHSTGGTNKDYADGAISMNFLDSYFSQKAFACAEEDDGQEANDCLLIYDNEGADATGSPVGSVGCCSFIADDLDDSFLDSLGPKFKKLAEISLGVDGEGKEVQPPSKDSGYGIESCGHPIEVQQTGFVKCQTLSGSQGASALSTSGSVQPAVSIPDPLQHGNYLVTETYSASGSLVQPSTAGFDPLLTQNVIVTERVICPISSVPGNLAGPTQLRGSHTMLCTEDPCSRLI
Arrestin-AP2 inh = inhibitors of human beta-arrestin and AP2 interaction | FITC-arrestin peptide / GST-AP2 beads, flow cytometry; AP2 beta2 appendage carries R879A mutation | inhibition, % at 10 µM | 340,000 tested, 0.31% active | AID 504490;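 active = inhibition above a set limit, near 3 SD of compounds lacking own fluorescence, cut at about 54% in these data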
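System: GST-AP2 R879A bound to glutathione beads, E. coli-expressed. Also added: 50 nM FITC-arrestin peptide. Schedule: compound with beads 12 min RT, then probe 1 h RT. Signal: bead flow cytometry, FITC channel. Read-out basis: percent response.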
Of the large screens only hits and unclear results are named; the others gave an inactive call. In the library only some 1.1% were active in any assay of this set; here they are far more common.

COc1ccc(C(C)=O)cc1CC(=O)NCCCn1ccnc1	none (no result: Avidin fluor, GSH fluor)
CN(c1ccc(OCC(=O)OCC(=O)c2c(N)n(C)c(=O)n(C)c2=O)cc1)S(=O)(=O)c1ccc2ccccc2c1	Pemphigus Ab inh 97
CC(=O)c1ccc(NC(=O)Nc2ccc(Br)cc2C)cc1	Avidin fluor 76
Cc1cccc(Cc2nc3ccccc3[nH]2)c1	none (no result: Avidin fluor, GSH fluor)
COc1ccc(C(CNC(=O)C2CC(=O)N(Cc3ccccc3)C2)N2CCCC2)cc1 (stereo not given)	none (no result: Avidin fluor, GSH fluor)
CC12CCC(=O)N1C(C(=O)OCC(=O)Nc1sccc1C#N)CS2 (stereo not given)	none
CCC(=O)c1ccc(OCC(=O)OCC(=O)N2CCc3ccccc32)cc1	Pemphigus Ab inh 63 (no result: Avidin fluor, GSH fluor)
Cc1noc(C)c1CSc1nc2ccccc2n1C	GSH fluor 240
CC(C)OC(=O)CSc1nc2c(cc1C#N)CCCCC2	Pemphigus Ab inh 87
COc1ccccc1N1CCN(S(=O)(=O)CCNC(=O)Cc2ccc(F)cc2)CC1	none (no result: Avidin fluor, GSH fluor)
COc1ccc(NC(=O)CN2C(=O)c3ccccc3S2(=O)=O)cc1S(=O)(=O)N1CCOCC1	none (no result: Avidin fluor, GSH fluor)
COc1ccc(-c2nc3ccccc3n2Cc2ccc(C)cc2)cc1	none (no result: Avidin fluor)
COc1ccc(S(=O)(=O)NCC(=O)Nc2ccc3c(c2)OCCO3)cc1OC	none (no result: Avidin fluor, GSH fluor)
CCOc1ccccc1N1C(=O)CC(Nc2ccc(N3CCOCC3)cc2)C1=O (stereo not given)	GSH fluor 245
N#Cc1ccc(OCC(=O)OCC(=O)N2CCc3ccccc32)cc1	none (no result: Avidin fluor, GSH fluor, Arrestin-AP2 inh)
CN1CCC(N(C)C(=O)c2sc3cc(F)ccc3c2Cl)CC1	Avidin fluor 136
O=C(NCCc1ccccc1)C1CCN(c2ncccn2)CC1	Pemphigus Ab inh 88.9
Cc1ccc(NC(=O)Nc2c(C)n(C)n(-c3ccccc3)c2=O)cc1	none (no result: Avidin fluor, GSH fluor)
O=C1/C(=C/C=C/c2ccco2)SC(=S)N1c1ccc(O)cc1	Pemphigus Ab inh 78.4 (no result: GSH fluor)
CSC1=NSC2=NC(=O)/C(=C/c3coc4ccccc4c3=O)C(=N)N12	Avidin fluor 94
Cc1ccc2ccc(S(=O)(=O)n3nc(C)cc3C)cc2c1	Avidin fluor 54
COc1ccc(-c2cn3cccnc3n2)cc1NC(=O)c1ccc(Br)o1	none
COc1ccc(N2CCN(S(=O)(=O)c3c(C)[nH]c(C)c3C(=O)N3CCCCC3)CC2)cc1	none (no result: Avidin fluor, GSH fluor)
COc1ccc(/C=C/C2=CC(C)(C)NC(=S)N2)cc1	none
CC12CCC(=O)N1C(C(=O)OCC(=O)Nc1cc(S(=O)(=O)N3CCCCC3)ccc1Cl)CS2 (stereo not given)	none
CCNc1nc(NC(C)C)nc(N(n2cnnc2)S(=O)(=O)c2ccc(C)cc2)n1	none
O=C(Oc1ccc(C(=S)N2CCCCC2)cc1)c1ccccc1	none
CC(C)NC(=O)c1ccc(N(Cc2ccccc2)S(C)(=O)=O)cc1	Pemphigus Ab inh 88 (no result: Avidin fluor, GSH fluor)
CCC(CC)C(=O)Nc1cccc(S(=O)(=O)c2cccc(NC(=O)C(CC)CC)c2)c1	Pemphigus Ab inh -13.1
CCOC(=O)c1c(C)nc2sc(C(=O)Nc3ccccc3)c(N)c2c1-c1ccc(OC)cc1	Pemphigus Ab inh 87.8
O=C(c1ccc(Cl)cc1)[C@@H]1[C@@H]2C(=O)N(c3ccccc3)C(=O)[C@@H]2C2c3ccccc3C=NN21 (stereo not given in full)	Pemphigus Ab inh 78
COc1cccc(NC(=O)c2cccc(NC(=O)c3ccco3)c2)c1	none (no result: Avidin fluor, GSH fluor, Arrestin-AP2 inh)
COc1cccc2cc(C(=O)N3CCCCCCC3)c(=O)oc12	Pemphigus Ab inh 19 (no result: Avidin fluor, GSH fluor)
CCCCn1c(N)c(N(CCOC)C(=O)c2ccc(S(=O)(=O)N(CC)c3ccccc3)cc2)c(=O)[nH]c1=O	none (no result: Avidin fluor, GSH fluor)
C=CCn1c(-c2ccc(C)cc2)nc2ccccc21	Avidin fluor 47
COc1cc(S(=O)(=O)NCCCn2ccnc2)ccc1Cl	none (no result: Avidin fluor, GSH fluor)
CCCCN(C(=O)Oc1ccccc1)C1CCS(=O)(=O)C1 (stereo not given)	none (no result: GSH fluor, Pemphigus Ab inh)
Cc1cccc(C)c1NC(=O)CNC(=O)CCCN1C(=O)c2cccc3cccc(c23)C1=O	none (no result: Avidin fluor, GSH fluor)
O=C(O)CSc1ncnc2sc(-c3ccccc3)cc12	none
COc1ccc(Cn2c(=O)[nH]c3cc(C(=O)NCc4ccc5c(c4)OCO5)ccc3c2=O)cc1	Avidin fluor 65
COc1ccc(-c2noc(CCC(=O)NC3CCCCCC3)n2)cc1OC	Pemphigus Ab inh 83 (no result: Avidin fluor, GSH fluor, Arrestin-AP2 inh)
CCn1c(=NC(=O)C2COc3ccccc3O2)sc2c(C)ccc(OC)c21 (stereo not given)	none (no result: GSH fluor)
COc1ccc(NC(=O)CSc2nc(N3CCCCC3)nc(N3CCCCC3)n2)cc1	Pemphigus Ab inh 88.0
Cc1c(C(=O)Nc2cc(S(=O)(=O)N3CCOCC3)ccc2N2CCOCC2)oc2ccccc12	none
Cc1c(NC(=O)CN2CC(C)OC(C)C2)c(=O)n(-c2ccccc2)n1C (stereo not given)	none
Cc1ccc(NC(=O)CCC(=O)c2ccccc2)cc1	Pemphigus Ab inh 71 (no result: Avidin fluor, GSH fluor)
N=C1C=CC(=C(c2ccc(N)cc2)c2ccc(N)cc2)C=C1	none (no result: Avidin fluor, GSH fluor)
Nc1cc(=O)[nH]c(SCc2ccccc2)n1	none (no result: Avidin fluor, GSH fluor, Arrestin-AP2 inh)
Cc1ccc(Oc2ccc(Cl)cc2NC(=O)c2cnccn2)cc1	Pemphigus Ab inh 79
O=S1(=O)CCC(N=Cc2cc(Br)ccc2O)C1 (stereo not given)	Avidin fluor 49
CCN(CC)c1ccc(NC(=O)CCCCCN2C(=O)c3ccccc3C2=O)cc1	none (no result: Pemphigus Ab inh)
COc1ccc(Cn2c(=O)[nH]c3cc(C(=O)NCCCOC(C)C)ccc3c2=O)cc1	none
COc1ccc(NC(=O)c2ccc(NC(=O)CN3CCN(c4ccccc4)CC3)cc2)cc1	Pemphigus Ab inh 5.2 (no result: Avidin fluor, GSH fluor)
CCc1ccccc1N1CC23C=CC(O2)C(C(=O)OCC(C)C)C3C1=O (stereo not given)	Avidin fluor 56
Cc1cccc(-c2nc3ccccc3c(=O)n2NC(=O)c2ccc([N+](=O)[O-])c(C)c2)c1	Avidin fluor 73
COc1ccc(C(=O)OCC(=O)N2C(C)CCCC2C)cc1[N+](=O)[O-] (stereo not given)	none
COc1ccc(Cl)cc1C(=O)C1CCCN(Cc2cnc(N3CCOCC3)s2)C1 (stereo not given)	Pemphigus Ab inh 28
COC(=O)C(Cc1cnc(Cl)s1)(C(=O)OC)c1ccc([N+](=O)[O-])cc1[N+](=O)[O-]	GSH fluor 272
CC1CC(C)CN(C(=O)CN2C(=O)NC3(CCCCCCC3)C2=O)C1 (stereo not given)	none (no result: Avidin fluor, GSH fluor, Pemphigus Ab inh)
Cc1c(N=Cc2ccncc2)c(=O)n(-c2ccccc2)n1C	none
C/C(=N\Nc1nc2ccccc2nc1C)c1ccccc1O	Pemphigus Ab inh 78.0 (no result: GSH fluor)
C=CCN=C1S/C(=C\c2ccc(Cl)cc2)C(=O)N1CC=C	Avidin fluor 49 (no result: GSH fluor)
CCOC(=O)C(Cc1ccc(O)cc1)NC(=O)CCc1c[nH]c2ccccc12 (stereo not given)	none (no result: Avidin fluor, GSH fluor)
O=C(O)CCSc1ncnc2sc(-c3ccccc3)cc12	Avidin fluor 86 (no result: GSH fluor)
O=C1CC(C(=O)Nc2ccc(Cl)cc2)n2ncnc2N1 (stereo not given)	Pemphigus Ab inh -8.7
CCN(CC)c1ccc(NC2=C(Cl)C(=O)c3ccccc3C2=O)cc1	Arrestin-AP2 inh 55
CC1(C)N=C(N)N=C(N)N1c1ccc(CCCCc2ccccc2)cc1	none (no result: Avidin fluor, GSH fluor, Arrestin-AP2 inh)
NS(=O)(=O)c1ccc(N/C=C/C(=O)c2ccc(Br)cc2)cc1	Pemphigus Ab inh 92.6
Cn1c(=NC(=O)c2ccc(S(=O)(=O)N3CCCc4ccccc43)cc2)sc2cc(S(C)(=O)=O)ccc21	none
Cc1cc(SCC(=O)Nc2ccc3[nH]c(=O)[nH]c3c2)nc2ccccc12	Pemphigus Ab inh 76 (no result: Avidin fluor, GSH fluor)
